Data: ChEMBL document CHEMBL1275303, “Synthesis and antimicrobial activity of 2-substituted [4-(1,3,4-oxadiazol-2-yl methyl)] phthalazin-1(2H)-one derivatives” (2010)

Legend:
[1] = system: Chrysosporium keratinophilum; experiment: Antimicrobial activity against Chrysosporium keratinophilum at 50 ug/mL after 72 hrs by well plate method; type: functional; settings: read-out: IZ
How it was run: (§1)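 Antifungal well-plate assay on Sabouraud dextrose agar using a 72 h old broth culture of the fungal strain. Wells were filled with compound dissolved in DMSO (100 or 50), and the zone of inhibition around each well was measured. […] served as reference.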

Aspergillus flavus [2] = experiment: Antimicrobial activity against Aspergillus flavus at 50 ug/mL after 72 hrs by well plate method; type: functional; settings: read-out: IZ
Candida albicans [3] = experiment: Antimicrobial activity against Candida albicans at 100 ug/mL after 72 hrs by well plate method; type: functional; settings: read-out: IZ; how it was run: as §1
Bacillus subtilis [4] = experiment: Antimicrobial activity against Bacillus subtilis at 100 ug/mL after 24 hrs by well plate method; type: functional; settings: read-out: IZ
How it was run: (§2)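 Agar well diffusion in nutrient agar. About 1 cm³ of a 24 h broth culture was placed in sterile dishes, and molten agar at 45 °C was poured over it and set. 6 mm wells were bored and filled with compound in DMSO (100 or 50). Plates were incubated 24 h at 37 °C, and the inhibition zone was read in mm. Duplicate runs, with standard deviation; amoxicillin as reference.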

Salmonella typhi [5] = experiment: Antimicrobial activity against Salmonella typhi at 100 ug/mL after 24 hrs by well plate method; type: functional, Salmonella enterica subsp. enterica serovar Typhi; settings: Salmonella enterica, read-out: IZ
How it was run: (§3)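 Agar well diffusion in nutrient agar: about 1 cm³ of a 24 h broth culture placed in a sterile dish, molten agar at 45 °C poured over it and allowed to set. 6 mm holes cut with a sterile cork borer and filled with compound solution in DMSO. Incubated 24 h at 37 °C; inhibition zone diameter read in mm. Run in duplicate, standard deviation calculated.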

Aspergillus flavus [6] = experiment: Antimicrobial activity against Aspergillus flavus at 100 ug/mL after 72 hrs by well plate method; type: functional; settings: read-out: IZ
Nannizzia gypsea [7] = experiment: Antimicrobial activity against Microsporum gypseum at 100 ug/mL after 72 hrs by well plate method; type: functional; settings: read-out: IZ; how it was run: as §1
[8] = system: Chrysosporium keratinophilum; experiment: Antimicrobial activity against Chrysosporium keratinophilum at 100 ug/mL after 72 hrs by well plate method; type: functional; settings: read-out: IZ; how it was run: as §1
Nannizzia gypsea [9] = experiment: Antimicrobial activity against Microsporum gypseum at 50 ug/mL after 72 hrs by well plate method; type: functional; settings: read-out: IZ; how it was run: as §1
Staphylococcus aureus [10] = experiment: Antimicrobial activity against Staphylococcus aureus at 100 ug/mL after 24 hrs by well plate method; type: functional; settings: read-out: IZ; how it was run: as §2
Staphylococcus aureus [11] = experiment: Antimicrobial activity against Staphylococcus aureus at 50 ug/mL after 24 hrs by well plate method; type: functional; settings: read-out: IZ; how it was run: as §2
Escherichia coli [12] = experiment: Antimicrobial activity against Escherichia coli at 100 ug/mL after 24 hrs by well plate method; type: functional; settings: read-out: IZ; how it was run: as §2
Candida albicans [13] = experiment: Antimicrobial activity against Candida albicans at 50 ug/mL after 72 hrs by well plate method; type: functional; settings: read-out: IZ; how it was run: as §1
Bacillus subtilis [14] = experiment: Antimicrobial activity against Bacillus subtilis at 50 ug/mL after 24 hrs by well plate method; type: functional; settings: read-out: IZ; how it was run: as §2
Escherichia coli [15] = experiment: Antimicrobial activity against Escherichia coli at 50 ug/mL after 24 hrs by well plate method; type: functional; settings: read-out: IZ; how it was run: as §2
Salmonella typhi [16] = experiment: Antimicrobial activity against Salmonella typhi at 50 ug/mL after 24 hrs by well plate method; type: functional, Salmonella enterica subsp. enterica serovar Typhi; settings: Salmonella enterica, read-out: IZ; how it was run: as §3

| Structure (SMILES) | zone of inhibition at 50 µg/mL [1] [mm] | zone of inhibition at 50 µg/mL (Aspergillus flavus [2]) [mm] | zone of inhibition at 100 µg/mL (Candida albicans [3]) [mm] | zone of inhibition at 100 µg/mL (Bacillus subtilis [4]) [mm] | zone of inhibition at 100 µg/mL (Salmonella typhi [5]) [mm] | zone of inhibition at 100 µg/mL (Aspergillus flavus [6]) [mm] | zone of inhibition at 100 µg/mL (Nannizzia gypsea [7]) [mm] | zone of inhibition at 100 µg/mL [8] [mm] | zone of inhibition at 50 µg/mL (Nannizzia gypsea [9]) [mm] | zone of inhibition at 100 µg/mL (Staphylococcus aureus [10]) [mm] | zone of inhibition at 50 µg/mL (Staphylococcus aureus [11]) [mm] | zone of inhibition at 100 µg/mL (Escherichia coli [12]) [mm] | zone of inhibition at 50 µg/mL (Candida albicans [13]) [mm] | zone of inhibition at 50 µg/mL (Bacillus subtilis [14]) [mm] | zone of inhibition at 50 µg/mL (Escherichia coli [15]) [mm] | zone of inhibition at 50 µg/mL (Salmonella typhi [16]) [mm] |
| --- | --- | --- | --- | --- | --- | --- | --- | --- | --- | --- | --- | --- | --- | --- | --- | --- |
| O=c1c2ccccc2c(Cc2nnc(-c3ccc(Cl)nc3)o2)nn1Cc1cnc(Cl)s1 | 5.5 | 4 | 10.5 | 6 | 5 | 8 | 7.5 | 8.5 | 4 | 7 | 4 | 12 | 9.5 | 4 | 8 | 3 |
| Cc1nnc(Cc2nn(CCN3CCOCC3)c(=O)c3ccccc23)o1 | 0 | 1 | 2.5 | 1 | 4.5 | 3.5 | 3.5 | 0 | 0 | 3.5 | 0 | 2.5 | 1 | 0 | 0 | 1.5 |
| O=c1c2ccccc2c(Cc2nnc(C(F)(F)F)o2)nn1CCN1CCOCC1 | 2 | 2.5 | 3.5 | 5 | 2.5 | 5.5 | 4 | 4.5 | 2 | 0 | 0 | 3.5 | 0.5 | 2 | 0 | 0 |
| O=c1c2ccccc2c(Cc2nnc(C3CC3)o2)nn1CCN1CCOCC1 | 0.5 | 2.5 | 4.5 | 5.5 | 6.5 | 5 | 6 | 2.5 | 3.5 | 1.5 | 0 | 5 | 2.5 | 3.5 | 1.5 | 2.5 |
| O=c1c2ccccc2c(Cc2nnc(-c3ccc(F)cc3)o2)nn1CCN1CCOCC1 | 2.5 | 2 | 5.5 | 6 | 5 | 4 | 7.5 | 5.5 | 4 | 1 | 0 | 2 | 2.5 | 3 | 0 | 3.5 |
| O=c1c2ccccc2c(Cc2nnc(-c3ccc(Cl)cc3)o2)nn1CCN1CCOCC1 | 0 | 0 | 3.5 | 4 | 4.5 | 1 | 3 | 1.5 | 1 | 8 | 5 | 7 | 1 | 2 | 3 | 3 |
